Experiments:
[1] = Distribution coefficient, log D of the compound at pH 7.4 by potentiometric titration method; assay type: physicochemical; details: octanol/water
Outline: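 log D at pH 7.4 measured by potentiometric titration on a Gemini Profiler.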

[2] = Stability of the compound in human plasma assessed as parent compound remaining at 1 uM measured after 10 mins by LC-MS/MS analysis; assay type: ADME, cell-free; details: read-out: Stability
Outline: (§1)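 Compound diluted from 10 mM DMSO stock to 1 μM in mouse or human plasma and held at 37 °C in a water bath. Reactions were stopped with acetonitrile at 0, 10, 30, 60 and 90 min. Parent compound was quantified by LC-MS/MS as % remaining.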

[3] = target: T1, Glucocorticoid receptor (Homo sapiens, UniProt P04150); experiment: Effect on glucocorticoid receptor phosphorylation in human HCT116 cells at 10 uM measured up to 48 hrs by Western blot analysis; assay type: ADME, cell-based
T1 sequence (P04150 whole entry): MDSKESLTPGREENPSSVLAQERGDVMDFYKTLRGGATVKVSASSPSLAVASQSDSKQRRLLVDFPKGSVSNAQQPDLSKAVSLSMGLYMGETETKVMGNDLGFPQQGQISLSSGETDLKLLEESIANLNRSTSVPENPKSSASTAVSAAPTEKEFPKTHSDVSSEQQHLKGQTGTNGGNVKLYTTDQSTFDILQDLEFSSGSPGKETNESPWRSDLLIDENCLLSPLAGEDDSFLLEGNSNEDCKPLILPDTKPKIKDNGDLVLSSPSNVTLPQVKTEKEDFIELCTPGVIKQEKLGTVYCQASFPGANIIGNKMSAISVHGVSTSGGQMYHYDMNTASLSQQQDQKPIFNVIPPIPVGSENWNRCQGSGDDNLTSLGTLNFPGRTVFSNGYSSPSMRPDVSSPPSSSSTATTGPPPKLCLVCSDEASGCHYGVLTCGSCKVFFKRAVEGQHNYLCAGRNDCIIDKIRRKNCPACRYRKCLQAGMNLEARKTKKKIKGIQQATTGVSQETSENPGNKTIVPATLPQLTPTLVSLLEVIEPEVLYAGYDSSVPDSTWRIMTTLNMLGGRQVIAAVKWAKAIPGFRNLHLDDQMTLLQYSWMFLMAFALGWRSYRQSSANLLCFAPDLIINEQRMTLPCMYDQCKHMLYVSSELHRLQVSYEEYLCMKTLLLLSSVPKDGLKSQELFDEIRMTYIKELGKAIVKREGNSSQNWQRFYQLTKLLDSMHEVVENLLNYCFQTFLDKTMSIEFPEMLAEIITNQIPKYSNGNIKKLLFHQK
Outline: (§2)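 HCT116 cells treated with 0, 1, 5 or 10 µM for 24 h, or with 10 µM for 0, 4, 12, 24 or 48 h. Lysates separated by SDS-PAGE and blotted. Membranes blocked in 5% milk, primary antibodies overnight at 4 °C, HRP secondaries, chemiluminescent detection.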

[4] = target: T1, Glucocorticoid receptor; experiment: Effect on glucocorticoid receptor in human HCT116 cells at 10 uM measured up to 48 hrs by Western blot analysis; assay type: ADME, cell-based; outline: as §2
[5] = test system: HCT-116; experiment: Effect on CDC37 expression in human HCT116 cells at 10 uM measured up to 48 hrs by Western blot analysis; assay type: cell-based; details: hct-116, 48 h; outline: as §2
[6] = test system: HCT-116; experiment: Effect on HSP90 expression in human HCT116 cells at 10 uM measured up to 48 hrs by Western blot analysis; assay type: cell-based; details: hct-116, 48 h; outline: as §2
[7] = target: T1, Glucocorticoid receptor; experiment: Effect on glucocorticoid receptor in human HCT116 cells up to 10 uM measured after 24 hrs by Western blot analysis; assay type: ADME, cell-based; outline: as §2
[8] = Stability of the compound in mouse plasma assessed as parent compound remaining at 1 uM measured after 60 mins by LC-MS/MS analysis; assay type: ADME, cell-free; details: read-out: Stability; outline: as §1
[9] = test system: HCT-116; experiment: Effect on CDC37 expression in human HCT116 cells up to 10 uM measured after 24 hrs by Western blot analysis; assay type: cell-based; details: hct-116, 24 h; outline: as §2
[10] = Stability of the compound in mouse plasma assessed as parent compound remaining at 1 uM measured after 90 mins by LC-MS/MS analysis; assay type: ADME, cell-free; details: read-out: Stability; outline: as §1
[11] = target: T2, Heat shock protein HSP90 (Homo sapiens, UniProt P07900+P08238); experiment: Inhibition of recombinant full-length HSP90 ATPase activity N-terminal domain (9 to 236 residues) (unknown origin) expressed in Escherichia coli BL21 (DE3) measured after 1 hr by ADP hunter plus assay
[12] = AUC (0 to infinity) in plasma of human HCT116 cells xenografted BALB/c mouse at 80 mg/kg, po administered as single dose by LC-MS/MS analysis; assay type: ADME, organism-based; parameters: dose 80 mg/kg, time infinity, route oral
Outline: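 Tumour-bearing mice (n = 6 per group) given one oral dose of 80 mg/kg. Blood and tumour collected into heparinized tubes at 0, 0.25, 0.5, 1, 2, 4, 8, 12 and 24 h. Plasma obtained by centrifugation at 3000 rpm for 10 min. Samples stored at -80 °C and quantified by LC-MS/MS.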

[13] = Tmax in plasma of human HCT116 cells xenografted BALB/c mouse at 80 mg/kg, po administered as single dose by LC-MS/MS analysis; assay type: ADME, organism-based
Outline: (§3)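 HCT116-xenografted mice (n = 6 per group) received a single oral 80 mg/kg dose. Blood and tumor were sampled at 0 to 24 h. Plasma was obtained by centrifugation at 3000 rpm for 10 min. Samples were stored at −80 °C and quantified by LC-MS/MS.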

[14] = Clearance in human liver microsomes at 10 uM preincubated for 5 mins followed by NADPH addition by LC-MS/MS analysis; assay type: ADME, Microsome; details: read-out: CLH
Outline: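 Compound at 10 µM preincubated 5 min at 37 °C with human or mouse liver microsomes (0.5 mg/mL) in 100 mM phosphate, pH 7.4. Reaction started with 1 mM NADPH, stopped with cold acetonitrile, centrifuged and analysed by LC-MS/MS.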

[15] = Stability of the compound in human plasma assessed as parent compound remaining at 1 uM measured after 60 mins by LC-MS/MS analysis; assay type: ADME, cell-free; details: read-out: Stability; outline: as §1
[16] = MRT in tumor of human HCT116 cells xenografted BALB/c mouse at 80 mg/kg administered as single dose by LC-MS/MS analysis; assay type: ADME, organism-based, Neoplasm; outline: as §3
[17] = test system: HCT-116; experiment: Effect on total phosphorylated CDC37 expression in human HCT116 cells at 10 uM measured up to 48 hrs by Western blot analysis; assay type: ADME, cell-based; details: hct-116, 48 h; outline: as §2
[18] = Tmax in tumor of human HCT116 cells xenografted BALB/c mouse at 80 mg/kg, po administered as single dose by LC-MS/MS analysis; assay type: ADME, organism-based, Neoplasm; outline: as §3
[19] = test system: HCT-116; experiment: Effect on HSP90 expression in human HCT116 cells up to 10 uM measured after 24 hrs by Western blot analysis; assay type: cell-based; details: hct-116, 24 h; outline: as §2
[20] = target: T2, Heat shock protein HSP90; experiment: Binding affinity to recombinant […] biotinylated-HSP90 N-terminal domain (9 to 236 residues) (unknown origin) expressed in Escherichia coli BL21 (DE3) by biolayer interferometry
Outline: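 Biotinylated Hsp90 (100 µg/mL) loaded onto streptavidin sensors prewetted 10 min in PBS with 0.05% BSA and 0.01% Tween 20. Analyte binding measured at 28 °C. Double reference subtraction applied; data fitted to a 1:1 model with K_D = K_off/K_on.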

Q: For `Cc1cc(C)c(S(=O)(=O)N(CC(=O)O)c2ccc(Nc3ccnc(N4CCNCC4)n3)cc2)c(C)c1`, which logD [1] is on record?
A: 1.93

Q: And the remaining at 10 min, 1 µM [2]?
A: 98%

Q: What about the Activity [3] of the same compound?
A: Non-Toxic

Q: And the Activity [4]?
A: Non-Toxic

Q: What about the Activity [5] of the same compound?
A: Non-Toxic

Q: And the Activity [6]?
A: Non-Toxic

Q: And the Activity [7]?
A: Non-Toxic

Q: And the remaining at 1 h, 1 µM [8]?
A: 101%

Q: And the Activity [9]?
A: Non-Toxic

Q: What about the remaining at 1.5 h, 1 µM [10] of the same compound?
A: 105%

Q: And the IC50 [11]?
A: > 100 µM

Q: What about the AUC(0-inf) [12] of the same compound?
A: 536 µg·h/mL

Q: And the Tmax [13]?
A: 0.5 h

Q: And the microsomal CLint at 10 µM [14]?
A: 8.97 µL/min/mg

Q: What about the remaining at 1 h, 1 µM [15] of the same compound?
A: 102%

Q: What about the MRT [16] of the same compound?
A: 6.02 h

Q: What about the Activity [17] of the same compound?
A: Non-Toxic

Q: And the Tmax [18]?
A: 1 h

Q: And the Activity [19]?
A: Non-Toxic

Q: And the Kd [20]?
A: 0.5 µM
